Assay results as given in ChEMBL document CHEMBL1132701, “Orally active isoxazoline glycoprotein IIb/IIIa antagonists with extended duration of action” (J Med Chem, 1999).
pIC50, pKd: −log10 of the molar value. Each block holds one molecule with its values, some of them ahead of it.

Legend:
[1] = system: Canis familiaris; test: Inhibition of ex vivo platelet aggregation in dogs after 24 hr of administration of iv bolus dose of 0.025 mg/kg; type: functional; settings: Canis lupus familiaris
Procedure, shortened: (§1)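 Dogs received an iv bolus, mostly 0.025 mg/kg, with some tested at 0.05 mg/kg. Blood was sampled at 1, 5 and 24 h postdose. Ex vivo platelet aggregation was stimulated with ADP (100 μM) and reported as % inhibition; n = 2.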

[2] = species on record: Homo sapiens; test: The compound was tested for their ability to inhibit ADP-stimulated platelet aggregation in human platelet rich plasma; type: functional
Procedure, shortened: (§2)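 IC50 for inhibition of ADP-induced aggregation in human platelet-rich plasma, determined in three donors.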

[3] = system: Canis familiaris; test: Inhibition of ex vivo platelet aggregation in dogs after 24 hr of administration of oral dose of 0.1 mg/kg; settings: Canis lupus familiaris
[4] = system: Canis familiaris; test: Inhibition of ex vivo platelet aggregation in dogs after 1 hr of administration of oral dose of 0.1 mg/kg; settings: Canis lupus familiaris
[5] = system: Canis familiaris; test: Inhibition of ex vivo platelet aggregation in dogs after 6 hr of administration of oral dose of 0.1 mg/kg; settings: Canis lupus familiaris
[6] = species on record: Canis familiaris; test: The compound was tested for their ability to inhibit ADP-stimulated platelet aggregation in dog platelet rich plasma; type: functional; settings: Canis lupus familiaris
[7] = target: Integrin alpha-IIb/beta-3 (Canis familiaris); test: Dissociation constant for unactivated Fibrinogen Receptor
[8] = target: Integrin alpha-IIb/beta-3 (Canis familiaris); test: Dissociation constant for activated Fibrinogen Receptor
[9] = system: Canis familiaris; test: Inhibition of ex vivo platelet aggregation in dogs after 6 hr of administration of oral dose of 0.1 mg/kg; settings: Canis lupus familiaris; remark: listed apart in the source
[10] = target: Integrin alpha-V/beta-5 (Homo sapiens) (UniProt P06756+P18084); test: Inhibitory activity against alphaV-beta5 integrin at 10 uM; type: protein-complex assay
[11] = target: Integrin alpha-5/beta-1 (Homo sapiens) (UniProt P05556+P08648); test: Inhibitory activity against alpha5-beta1 integrin at 10 uM
[12] = system: Canis familiaris; test: Inhibition of ex vivo platelet aggregation in dogs after 24 hr of administration of oral dose of 0.1 mg/kg; type: functional; settings: Canis lupus familiaris
[13] = target: Integrin alpha-4/beta-1 (Homo sapiens, UniProt P05556+P13612); test: Inhibitory activity against alpha4-beta1 integrin; type: protein-complex assay
Chain of Integrin alpha-4/beta-1 (P05556 whole entry): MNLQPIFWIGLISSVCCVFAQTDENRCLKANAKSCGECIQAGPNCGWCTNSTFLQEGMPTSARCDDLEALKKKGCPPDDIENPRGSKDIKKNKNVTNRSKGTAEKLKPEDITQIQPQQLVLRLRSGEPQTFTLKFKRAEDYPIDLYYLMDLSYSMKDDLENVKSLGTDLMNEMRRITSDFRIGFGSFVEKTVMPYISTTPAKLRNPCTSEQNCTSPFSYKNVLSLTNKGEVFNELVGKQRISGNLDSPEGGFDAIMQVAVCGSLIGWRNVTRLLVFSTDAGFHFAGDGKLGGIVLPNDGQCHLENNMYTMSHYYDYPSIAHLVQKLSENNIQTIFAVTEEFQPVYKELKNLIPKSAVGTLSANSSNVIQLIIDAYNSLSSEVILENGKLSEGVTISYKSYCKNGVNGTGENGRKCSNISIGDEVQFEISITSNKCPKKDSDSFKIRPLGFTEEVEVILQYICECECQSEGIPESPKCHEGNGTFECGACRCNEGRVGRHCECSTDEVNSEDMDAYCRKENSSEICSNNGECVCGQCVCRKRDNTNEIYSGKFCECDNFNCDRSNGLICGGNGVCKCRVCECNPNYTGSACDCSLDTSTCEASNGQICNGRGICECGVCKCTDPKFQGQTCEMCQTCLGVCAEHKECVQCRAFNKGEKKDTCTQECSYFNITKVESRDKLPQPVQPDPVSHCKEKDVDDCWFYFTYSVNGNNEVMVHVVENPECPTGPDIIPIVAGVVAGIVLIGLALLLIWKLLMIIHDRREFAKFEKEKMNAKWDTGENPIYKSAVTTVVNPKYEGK
Chain of Integrin alpha-4/beta-1 (P13612 whole entry): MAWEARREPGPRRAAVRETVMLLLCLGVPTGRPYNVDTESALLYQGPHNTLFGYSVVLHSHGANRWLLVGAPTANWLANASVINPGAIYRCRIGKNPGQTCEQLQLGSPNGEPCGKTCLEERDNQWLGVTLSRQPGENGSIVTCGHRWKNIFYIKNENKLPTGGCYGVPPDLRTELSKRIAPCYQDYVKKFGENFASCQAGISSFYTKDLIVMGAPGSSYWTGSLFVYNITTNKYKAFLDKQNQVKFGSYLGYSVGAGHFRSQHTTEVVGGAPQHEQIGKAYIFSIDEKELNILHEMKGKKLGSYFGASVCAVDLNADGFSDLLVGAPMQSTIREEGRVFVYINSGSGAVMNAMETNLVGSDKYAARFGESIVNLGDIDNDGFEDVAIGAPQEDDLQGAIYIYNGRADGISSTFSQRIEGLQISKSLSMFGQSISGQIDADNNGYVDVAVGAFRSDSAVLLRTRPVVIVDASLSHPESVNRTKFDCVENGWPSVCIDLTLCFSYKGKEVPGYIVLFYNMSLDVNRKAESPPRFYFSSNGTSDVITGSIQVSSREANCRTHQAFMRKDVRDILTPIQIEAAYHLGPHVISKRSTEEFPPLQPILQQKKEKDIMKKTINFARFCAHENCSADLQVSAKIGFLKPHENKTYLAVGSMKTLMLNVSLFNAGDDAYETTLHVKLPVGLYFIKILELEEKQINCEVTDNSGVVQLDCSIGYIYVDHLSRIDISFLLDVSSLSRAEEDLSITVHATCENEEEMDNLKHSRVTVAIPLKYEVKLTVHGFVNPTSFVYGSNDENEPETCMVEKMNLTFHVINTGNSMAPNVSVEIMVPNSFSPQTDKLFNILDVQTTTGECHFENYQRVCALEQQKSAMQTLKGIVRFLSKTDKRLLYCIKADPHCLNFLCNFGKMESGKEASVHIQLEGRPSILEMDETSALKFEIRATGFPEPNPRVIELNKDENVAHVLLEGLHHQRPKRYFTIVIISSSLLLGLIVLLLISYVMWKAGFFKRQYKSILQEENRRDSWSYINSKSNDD

[14] = target: Integrin alpha-V/beta-3 (Homo sapiens, UniProt P05106+P06756); test: Inhibitory activity against […] integrin; type: protein-complex assay
Chain of Integrin alpha-V/beta-3 (P05106 27-788 limits assumed): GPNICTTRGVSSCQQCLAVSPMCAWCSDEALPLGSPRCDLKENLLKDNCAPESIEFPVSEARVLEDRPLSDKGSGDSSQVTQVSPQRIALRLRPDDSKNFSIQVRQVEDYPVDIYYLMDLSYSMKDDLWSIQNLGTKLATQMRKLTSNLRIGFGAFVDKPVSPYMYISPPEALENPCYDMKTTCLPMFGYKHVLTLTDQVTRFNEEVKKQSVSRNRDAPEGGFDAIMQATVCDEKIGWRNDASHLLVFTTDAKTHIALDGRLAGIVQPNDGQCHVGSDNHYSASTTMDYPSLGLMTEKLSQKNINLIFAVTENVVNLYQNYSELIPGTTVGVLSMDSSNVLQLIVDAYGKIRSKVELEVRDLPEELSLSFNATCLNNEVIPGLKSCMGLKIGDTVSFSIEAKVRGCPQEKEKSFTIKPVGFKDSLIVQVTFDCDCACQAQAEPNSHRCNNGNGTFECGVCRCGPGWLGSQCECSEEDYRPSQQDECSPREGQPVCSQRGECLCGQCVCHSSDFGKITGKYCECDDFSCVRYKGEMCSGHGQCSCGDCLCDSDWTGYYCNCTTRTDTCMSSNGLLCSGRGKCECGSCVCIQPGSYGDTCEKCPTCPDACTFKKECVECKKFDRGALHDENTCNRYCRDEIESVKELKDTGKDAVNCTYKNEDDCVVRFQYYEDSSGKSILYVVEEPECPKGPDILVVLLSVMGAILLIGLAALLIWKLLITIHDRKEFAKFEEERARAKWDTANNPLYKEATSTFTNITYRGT
Chain of Integrin alpha-V/beta-3 (P06756 31-889 limits assumed): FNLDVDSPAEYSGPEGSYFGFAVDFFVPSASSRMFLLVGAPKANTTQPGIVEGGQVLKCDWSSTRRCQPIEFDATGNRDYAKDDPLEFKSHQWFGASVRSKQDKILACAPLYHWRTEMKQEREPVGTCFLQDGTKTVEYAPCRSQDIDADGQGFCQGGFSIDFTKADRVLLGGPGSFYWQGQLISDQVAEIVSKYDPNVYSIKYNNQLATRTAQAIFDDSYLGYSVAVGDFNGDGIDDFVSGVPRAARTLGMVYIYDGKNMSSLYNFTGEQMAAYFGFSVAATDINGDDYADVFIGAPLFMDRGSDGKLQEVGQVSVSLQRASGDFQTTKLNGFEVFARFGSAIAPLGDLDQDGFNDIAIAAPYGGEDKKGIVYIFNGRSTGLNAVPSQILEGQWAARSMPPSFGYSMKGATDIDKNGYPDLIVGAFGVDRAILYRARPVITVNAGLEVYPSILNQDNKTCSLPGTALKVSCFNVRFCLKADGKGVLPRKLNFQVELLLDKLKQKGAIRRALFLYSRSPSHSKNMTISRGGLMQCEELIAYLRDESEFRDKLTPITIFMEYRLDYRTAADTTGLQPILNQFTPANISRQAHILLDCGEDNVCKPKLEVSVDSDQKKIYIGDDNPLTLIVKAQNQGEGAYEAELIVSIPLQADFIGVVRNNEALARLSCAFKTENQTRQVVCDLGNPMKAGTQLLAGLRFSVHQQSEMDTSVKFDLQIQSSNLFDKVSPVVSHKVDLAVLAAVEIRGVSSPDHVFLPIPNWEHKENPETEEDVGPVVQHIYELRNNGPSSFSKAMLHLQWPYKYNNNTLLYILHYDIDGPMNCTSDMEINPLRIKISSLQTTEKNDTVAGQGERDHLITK
Chain of Integrin alpha-V/beta-3 (P06756 891-1048 limits assumed): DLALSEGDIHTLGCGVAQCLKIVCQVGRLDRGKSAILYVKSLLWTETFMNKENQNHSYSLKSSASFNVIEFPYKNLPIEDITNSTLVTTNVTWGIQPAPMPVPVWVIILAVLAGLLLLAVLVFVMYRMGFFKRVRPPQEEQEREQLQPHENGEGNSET

[15] = system: Canis familiaris; test: Inhibition of ex vivo platelet aggregation in dogs after 1 hr of administration of oral dose of 0.1 mg/kg; type: functional; settings: Canis lupus familiaris
[16] = system: Canis familiaris; test: Inhibition of ex vivo platelet aggregation in dogs after 24 hr of administration of iv bolus dose of 0.05 mg/kg; type: functional; settings: Canis lupus familiaris; procedure, shortened: as §1
[17] = system: Canis familiaris; test: Inhibition of ex vivo platelet aggregation in dogs after 6 hr of administration of oral dose of 0.1 mg/kg; settings: Canis lupus familiaris; remark: listed apart in the source
[18] = target: Integrin alpha-IIb/beta-3 (Canis familiaris); test: Dissociation constant for unactivated Fibrinogen Receptor; remark: listed apart in the source
[19] = species on record: Canis familiaris; test: The compounds were tested for their ability to inhibit ADP-stimulated platelet aggregation in dog platelet rich plasma; type: functional; settings: Canis lupus familiaris
[20] = system: Canis familiaris; test: Inhibition ex vivo platelet aggregation by the compound in dogs after 6 hr of administration of oral dose of 0.3 mg/kg; settings: Canis lupus familiaris
[21] = system: Canis familiaris; test: Inhibition ex vivo platelet aggregation by the compound in dogs after 1 hr of administration of oral dose of 0.3 mg/kg; settings: Canis lupus familiaris
[22] = system: Canis familiaris; test: Inhibition ex vivo platelet aggregation by the compound in dogs after 24 hr of administration of oral dose of 0.3 mg/kg; settings: Canis lupus familiaris
[23] = species on record: Homo sapiens; test: The compound was tested against free acid of DMP 754 to inhibit ADP-stimulated platelet aggregation in human platelet rich plasma; type: functional; procedure, shortened: as §2
[24] = system: Canis familiaris; test: Inhibition ex vivo platelet aggregation by the compound in dogs after 5 hr of administration of iv bolus dose of 0.025 mg/kg; type: functional; settings: Canis lupus familiaris; procedure, shortened: as §1
[25] = target: Integrin alpha-IIb/beta-3 (Canis familiaris); test: Dissociation constant for activated Fibrinogen Receptor; remark: listed apart in the source
[26] = system: Canis familiaris; test: Inhibition of ex vivo platelet aggregation by the compound in dogs after 1 hr of administration of iv bolus dose of 0.025 mg/kg; type: functional; settings: Canis lupus familiaris; procedure, shortened: as §1

pIC50 [2]: 7.04
SMILES: N=C(N)c1ccc(C2=NOC(CC(=O)NC[C@H](NS(=O)(=O)c3cccc4nsnc34)C(=O)O)C2)cc1 (stereo not given in full)
inhibition in vivo at 0.025 mg/kg [1]: 0%

pIC50 [2]: 6.89
SMILES: Cc1ccccc1S(=O)(=O)N[C@@H](CNC(=O)C[C@H]1CC(c2ccc(C(=N)N)cc2)=NO1)C(=O)O
inhibition in vivo at 0.1 mg/kg [3]: 65%
inhibition in vivo at 0.1 mg/kg [4]: 39%
inhibition in vivo at 0.1 mg/kg [5]: 92%

pIC50 [2]: 7.05
SMILES: N=C(N)c1ccc(C2=NO[C@@H](CC(=O)NC[C@H](NS(=O)(=O)c3ccccc3C(F)(F)F)C(=O)O)C2)cc1

pIC50 [2]: 6.92
SMILES: N=C(N)c1ccc(C2=NOC(CC(=O)NC[C@H](NS(=O)(=O)c3cccc(C(F)(F)F)c3)C(=O)O)C2)cc1 (stereo not given in full)

pIC50 [2]: 7.46
SMILES: Cc1cccc(S(=O)(=O)N[C@@H](CNC(=O)C[C@@H]2CC(c3ccc(C(=N)N)cc3)=NO2)C(=O)O)c1

pIC50 [2]: 7.14
SMILES: Cc1ccc(NS(=O)(=O)N[C@@H](CNC(=O)CC2CC(c3ccc(C(=N)N)cc3)=NO2)C(=O)O)cc1 (stereo not given in full)

pIC50 [2]: 7.22
SMILES: N=C(N)c1ccc(C2=NOC(CC(=O)NC[C@H](NS(=O)(=O)c3cccc(Br)c3)C(=O)O)C2)cc1 (stereo not given in full)

pIC50 [2]: 7.43
SMILES: Cc1ccc(S(=O)(=O)N[C@@H](CNC(=O)CC2CC(c3ccc(C(=N)N)cc3)=NO2)C(=O)O)cc1 (stereo not given in full)

pIC50 [2]: 7.44
SMILES: N=C(N)c1ccc(C2=NOC(CC(=O)NC[C@H](NS(=O)(=O)c3ccccc3Br)C(=O)O)C2)cc1 (stereo not given in full)
inhibition in vivo at 0.05 mg/kg [16]: 100%

pIC50 [2]: 7.60
SMILES: Cc1cccc(S(=O)(=O)N[C@@H](CNC(=O)C[C@H]2CC(c3ccc(C(=N)N)cc3)=NO2)C(=O)O)c1
inhibition in vivo at 0.025 mg/kg [1]: 24%
inhibition in vivo at 0.1 mg/kg [17]: 94%
inhibition in vivo at 0.1 mg/kg [3]: 60%
inhibition in vivo at 0.1 mg/kg [4]: 78%

pIC50 [2]: 6.96
SMILES: Cc1ccccc1S(=O)(=O)N[C@@H](CNC(=O)C[C@@H]1CC(c2ccc(C(=N)N)cc2)=NO1)C(=O)O

pIC50 [2]: 7.09
SMILES: N=C(N)c1ccc(C2=NOC(CC(=O)NC[C@H](NS(=O)(=O)c3cccc4cccnc34)C(=O)O)C2)cc1 (stereo not given in full)
inhibition in vivo at 0.025 mg/kg [1]: 67%

Further lines, the molecule ahead of its results:

SMILES: Cc1noc(C)c1S(=O)(=O)N[C@@H](CNC(=O)C[C@@H]1CC(c2ccc(C(=N)N)cc2)=NO1)C(=O)O
pIC50 [6]: 7.68
pIC50 [2]: 7.54
pKd [7]: 8.43
pKd [8]: 8.57

SMILES: N=C(N)c1ccc(C2=NOC(CC(=O)NC[C@H](NS(=O)(=O)NCCc3ccccc3)C(=O)O)C2)cc1 (stereo not given in full)
pIC50 [2]: 7.15

SMILES: CC(=O)Nc1cnc(S(=O)(=O)N[C@@H](CNC(=O)CC2CC(c3ccc(C(=N)N)cc3)=NO2)C(=O)O)s1 (stereo not given in full)
inhibition in vivo at 0.025 mg/kg [1]: 68%
pIC50 [2]: 7.28

SMILES: CCCS(=O)(=O)N[C@@H](CNC(=O)CC1CC(c2ccc(C(=N)N)cc2)=NO1)C(=O)O (stereo not given in full)
pIC50 [2]: 7.77

SMILES: Cn1cnc(S(=O)(=O)N[C@@H](CNC(=O)CC2CC(c3ccc(C(=N)N)cc3)=NO2)C(=O)O)c1 (stereo not given in full)
pIC50 [2]: 6.96

SMILES: Cc1noc(C)c1S(=O)(=O)N[C@@H](CNC(=O)C[C@H]1CC(c2ccc(C(=N)N)cc2)=NO1)C(=O)O
inhibition in vivo at 0.1 mg/kg [9]: 88%
pIC50 [6]: 7.64
inhibition [10]: < 15%
inhibition [11]: < 5%
pIC50 [2]: 7.54
inhibition in vivo at 0.1 mg/kg [12]: 75%
pKd [7]: 9.05
pKd [8]: 9.22
pIC50 [13]: < 4.00
pIC50 [14]: < 5.00
inhibition in vivo at 0.1 mg/kg [15]: 54%

SMILES: CC(C)NS(=O)(=O)N[C@@H](CNC(=O)CC1CC(c2ccc(C(=N)N)cc2)=NO1)C(=O)O (stereo not given in full)
pIC50 [2]: 7.29

SMILES: CC(C)CNS(=O)(=O)N[C@@H](CNC(=O)CC1CC(c2ccc(C(=N)N)cc2)=NO1)C(=O)O (stereo not given in full)
pIC50 [2]: 7.28

SMILES: CCCCOC(=O)N[C@@H](CNC(=O)C[C@H]1CC(c2ccc(C(=N)N)cc2)=NO1)C(=O)OC [ROXIFIBAN]
pKd [18]: 8.63
pIC50 [19]: 7.57
inhibition in vivo at 0.3 mg/kg [20]: 76%
inhibition in vivo at 0.3 mg/kg [21]: 54%
inhibition in vivo at 0.3 mg/kg [22]: 11%
pIC50 [23]: 7.30
inhibition in vivo at 0.025 mg/kg [24]: 38%
pKd [25]: 8.55
inhibition in vivo at 0.025 mg/kg [26]: 100%

SMILES: N=C(N)c1ccc(C2=NOC(CC(=O)NC[C@H](NS(=O)(=O)Cc3ccccc3)C(=O)O)C2)cc1 (stereo not given in full)
inhibition in vivo at 0.025 mg/kg [1]: 26%
pIC50 [2]: 7.41
